# ChEMBL document CHEMBL4359879, “Synthesis and evaluation of 2-carboxy indole derivatives as potent and selective anti-leukemic agents” (Eur J Med Chem, 2019)
# The source made the active and inactive calls. No cut-off for these calls is given here.
# Assays:
# HL-60 [1] = assay: Effect on human HL60 cells assessed as fold change in NPIPB8 gene expression at 1.085 uM incubated for 6 hrs by microarray-based method; format: functional
# In short: (§1)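 HL60 cells were treated in triplicate with 1.085 µM or vehicle for 6 h. Total RNA was extracted with on-column DNase treatment and profiled on expression arrays.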
# RS4-11 [2] = assay: Induction of apoptosis in human RS4:11 cells assessed as accumulation of cells at sub G2 phase at 300 nM incubated for 18 hrs in presence of PARP antibody by immunofluorescent staining based flow cytometric analysis relative to control; format: functional
# In short: (§2)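 RS4;11 cells treated with 300 nM or DMSO vehicle for 18 h, then pulsed with 10 μM BrdU for 1 h. Harvested cells immunostained for BrdU/PI (cell cycle), γH2AX (DNA damage) and PARP (apoptosis). Multicolor flow cytometry gated G1, sub-G2-like, G2/M and sub-G0/G1 populations.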
# HL-60 [3] = assay: Induction of differentiation in human HL60 cells assessed as increase in CD11b positive cells incubated for 48 hrs by 7-AAD staining-based flow cytometric analysis; format: functional, cell-based
# In short: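 Vitamin D3 at 100 nM and ATRA at 2 μM served as positive controls. Stained with APC anti-CD11b and PE anti-CD14 for 30 min at 4 °C, then 7-AAD.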
# HL-60 [4] = assay: Effect on human HL60 cells assessed as fold change in SPATA7 gene expression at 1.085 uM incubated for 6 hrs by microarray-based method; format: functional; in short: as §1
# RS4-11 [5] = assay: Induction of cell cycle arrest in human RS4:11 cells assessed as decrease in accumulation at G1 phase at 300 nM incubated for 18 hrs by BrdU/propidium iodide staining based flow cytometric analysis; format: functional; in short: as §2
# HL-60 [6] = assay: Effect on human HL60 cells assessed as fold change in C14orf180 gene expression at 1.085 uM incubated for 6 hrs by microarray-based method; format: functional; in short: as §1
# HL-60 [7] = assay: Effect on human HL60 cells assessed as increase in p53 protein expression at 300 nM incubated for 15 to 360 mins by Western blot analysis; format: functional, cell-based
# In short: (§3)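 Leukemia cells (RS4;11, CEM, HL60) treated with 300 nM for 0, 15, 30, 60 and 360 min. Western blotting for β-tubulin and p53, with lamin B1 as loading control and chemiluminescent detection.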
# HL-60 [8] = assay: Effect on human HL60 cells assessed as fold change in TAS1R1 gene expression at 1.085 uM incubated for 6 hrs by microarray-based method; format: functional; in short: as §1
# HL-60 [9] = assay: Effect on human HL60 cells assessed as fold change in TBCC gene expression at 1.085 uM incubated for 6 hrs by microarray-based method; format: functional; in short: as §1
# HL-60 [10] = assay: Effect on human HL60 cells assessed as fold change in PNMT gene expression at 1.085 uM incubated for 6 hrs by microarray-based method; format: functional; in short: as §1
# HL-60 [11] = assay: Effect on human HL60 cells assessed as fold change in PHF20L1 gene expression at 1.085 uM incubated for 6 hrs by microarray-based method; format: functional; in short: as §1
# HL-60 [12] = assay: Effect on human HL60 cells assessed as fold change in DSTYK gene expression at 1.085 uM incubated for 6 hrs by microarray-based method; format: functional; in short: as §1
# Tubulin (Homo sapiens) = Tubulin (Homo sapiens) (UniProt P68371+Q9H4B7+P0DPH7+P68366+Q13509+Q71U36+P04350+Q3ZCM7+P07437+P68363+Q9BQE3+Q6PEY2+Q13885+Q9BVA1+Q9BUF5); assay: Inhibition of tubulin polymerization in human RS4:11 cells at 300 nM by Western blot analysis; format: cell-based; settings: TDE = time-dependent effect; in short: as §3
# HL-60 [13] = assay: Effect on human HL60 cells assessed as fold change in INSIG1 gene expression at 1.085 uM incubated for 6 hrs by microarray-based method; format: functional; in short: as §1
# HL-60 [14] = assay: Induction of apoptosis in human HL60 cells at 300 nM incubated for 18 hrs by Annexin V-FITC/propidium iodide staining-based flow cytometric analysis; format: functional, cell-based
# In short: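 CEM, HL60 or RS4;11 cells (5×10^5) treated with 300 nM or vehicle for 18 h. Stained with FITC-Annexin V in binding buffer for 15 min at 37 °C, then PI (5 μg/mL) for 3 min. Analyzed by flow cytometry.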
# CCRF-CEM = assay: Effect on human CEM cells assessed as increase in p53 protein expression at 300 nM incubated for 15 to 360 mins by Western blot analysis; format: functional, cell-based
# In short: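 RS4;11, CEM and HL60 cells were exposed to 300 nM for 0, 15, 30, 60 and 360 min. Lysates were immunoblotted for β-tubulin and p53, with lamin B1 as loading control. Detection was by chemiluminescence.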
# HL-60 [15] = assay: Effect on human HL60 cells assessed as fold change in MIR4658 gene expression at 1.085 uM incubated for 6 hrs by microarray-based method; format: functional; in short: as §1
# HL-60 [16] = assay: Effect on human HL60 cells assessed as fold change in ZNF79 gene expression at 1.085 uM incubated for 6 hrs by microarray-based method; format: functional
# HL-60 [17] = assay: Induction of cell cycle arrest in human HL60 cells assessed as accumulation of cells at G2/M phase at EC50 incubated for 12 hrs by PI staining based flow cytometric analysis (reference value: 23.0%); format: functional
# HL-60 [18] = assay: Effect on human HL60 cells assessed as fold change in TM2D3 gene expression at 1.085 uM incubated for 6 hrs by microarray-based method; format: functional; in short: as §1
# HL-60 [19] = assay: Effect on human HL60 cells assessed as fold change in SLC8A2 gene expression at 1.085 uM incubated for 6 hrs by microarray-based method; format: functional; in short: as §1
# HL-60 [20] = assay: Induction of cell cycle arrest in human HL60 cells assessed as accumulation of cells at S phase at EC50 incubated for 12 hrs by PI staining based flow cytometric analysis (reference value: 19.0%); format: functional
# HL-60 [21] = assay: Effect on human HL60 cells assessed as fold change in GPSM2 gene expression at 1.085 uM incubated for 6 hrs by microarray-based method; format: functional; in short: as §1
# HL-60 [22] = assay: Effect on human HL60 cells assessed as fold change in PPP1R1A gene expression at 1.085 uM incubated for 6 hrs by microarray-based method; format: functional; in short: as §1
# RS4-11 [23] = assay: Antiproliferative activity against human RS4:11 cells incubated for 48 hrs by MTT assay; format: functional, cell-based; settings: RS4-11, 48 h
# In short: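 Cells grown in RPMI-1640 with 10% FBS, penicillin/streptomycin, 37 °C, 5% CO2. After 48 h of exposure to a dilution series, MTT was added (0.5 mg/ml final) for 4 h. Formazan was dissolved overnight in acidic SDS (10% SDS, 0.01 mol/L HCl) and absorbance read at 570 and 620 nm. Survival was expressed relative to controls, and EC50 was fitted from dose-response curves.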
# HeLa = assay: Induction of cell cycle arrest in human HeLa cells assessed as formation of condensed chromosomes at 500 nM incubated for 18 hrs by DAPI staining based fluorescence microscopic method; format: functional
# In short: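 HeLa cells (100,000/mL) cultured overnight on glass-bottom dishes, then exposed to 500 nM or 1 μM, or DMSO, for 18 h. Permeabilized (0.5% Triton X-100) and fixed (3.7% formaldehyde). Stained overnight at 4 °C with anti-β-tubulin, then Alexa Fluor 647 secondary for 1 h at room temperature, and DAPI 1 μg/mL for 10 min. Examined by fluorescence microscopy.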
compound,measurement,setting,value
COC(=O)c1[nH]c2cc(OC)ccc2c1-c1ccc(C(F)(F)F)cc1,fold change (FC),HL-60 [1],1.5
same,Activity,RS4-11 [2],3.5%
same,Activity,HL-60 [3],Dose-dependent effect
same,fold change (FC),HL-60 [4],1.56
same,Activity,RS4-11 [5],Active
same,fold change (FC),HL-60 [6],1.56
same,Activity,HL-60 [7],Active
same,fold change (FC),HL-60 [8],-1.51
same,fold change (FC),HL-60 [9],-1.54
same,fold change (FC),HL-60 [10],-1.53
same,fold change (FC),HL-60 [11],1.56
same,fold change (FC),HL-60 [12],1.61
same,inhibition,Tubulin (Homo sapiens),Tde
same,fold change (FC),HL-60 [13],-1.64
same,Activity,HL-60 [14],Active
same,Activity,CCRF-CEM,Active
same,fold change (FC),HL-60 [15],-1.72
same,fold change (FC),HL-60 [16],-1.88
same,Activity,HL-60 [17],48%
same,fold change (FC),HL-60 [18],-1.65
same,fold change (FC),HL-60 [19],-1.53
same,Activity,HL-60 [20],19.1%
same,fold change (FC),HL-60 [21],1.62
same,fold change (FC),HL-60 [22],-1.7
same,EC50,RS4-11 [23],300 nM
same,Activity,HeLa,Active
